# Measured values gathered from unrelated publications.
# Each line is one published result; the experiments were not run side by side. pIC50: −log10 of the molar value.
# Cell line: MDA-MB-468
# Observed: cell growth or viability
SMILES,assay,conditions,endpoint,value
COc1ccc(C(=O)/C=C/c2ccc(Cl)c(Cl)c2)cc1S(N)(=O)=O,SRB,10 µM,inhibition,119%
Cc1ncsc1-c1ccc(CNC(=O)[C@@H]2C[C@@H](O)CN2C(=O)[C@@H](NC(=O)CCCCCCCCCC(=O)N2CCN(CC[C@H](NC(=O)C3(N)CCN(c4ncnc5[nH]ccc45)CC3)c3ccc(Cl)cc3)CC2)C(C)(C)C)cc1,,72 h,GI50,0.49 µM
CCc1ccc(N2NC(=O)/C(=C/c3ccc(-c4ccc(S(=O)(=O)Nc5nccs5)cc4)o3)C2=O)cc1,MTT,72 h,pIC50,4.13
COc1cc(-c2ccc(-c3ccc(C(=N)N)nc3)s2)cc(OC)c1OC,SRB,,GI50,1.74 µM
Cc1cc(NCCCCCCCCNc2cc(C)nc3cc(N)ccc23)c2ccc(N)cc2n1,MTT,,pIC50,5.29
Cc1cc(NS(=O)(=O)c2ccc(NC(=O)COc3ccc(C(C)(C)c4ccccc4)cc3)cc2)nc(C)n1,MTT,48 h,pIC50,4.35
COc1ccc(-c2ccc(-c3ccc(C(=N)N)nc3)s2)cc1Cl,SRB,,GI50,1.74 µM
CC(=O)c1c(C)c2cnc(Nc3ccc(N4CCNCC4)cn3)nc2n(C2CCCC2)c1=O,resazurin,,GI50,7.5 µM
Cc1cc(NCCCCCCCNc2cc(C)nc3cc(N)ccc23)c2ccc(N)cc2n1,MTT,96 h,pIC50,4.80
NC1(C(=O)N[C@@H](CCO)c2ccc(Cl)cc2)CCN(c2ncnc3[nH]ccc23)CC1,,72 h,GI50,> 8 µM
c1csc(-c2c3ccccc3cc3c2ccc2ccccc23)c1,MTT,,pIC50,4.47
COc1ccc(C(=O)/C=C/c2cccc(Br)c2)cc1S(N)(=O)=O,SRB,10 µM,inhibition,154%
